Results gathered from unrelated publications.
Lines come from different studies, so protocols differ.
Medium: plasma

SMILES	system	setting	endpoint	result
Cc1c(C(=O)O)ccc2c3n(nc12)[C@@H]1[C@H](C3)N(CC2CC2)[C@@]2(C(=O)Nc3cc(Cl)ccc32)[C@H]1c1cccc(Cl)c1F	female mouse	oral, 5 mg/kg	AUC(0-inf)	125 µM·h
CCOc1ccc(N(C)S(=O)(=O)c2cc(Cl)sc2C(=O)Nc2cc(Cl)cc(C(=O)O)c2)cc1OC	male C57BL/6 mouse	intraperitoneal, 10 mg/kg	AUC(0-t)	5810 ng·h/mL
CC(=O)O[C@@]12CO[C@@H]1C[C@H](O)[C@@]1(C)C(=O)[C@H](O)C3=C(C)[C@@H](OC(=O)[C@H](O)[C@@H](NC(=O)OC(C)(C)C)c4ccccc4)C[C@@](O)([C@@H](OC(=O)c4ccccc4)[C@H]21)C3(C)C	male Kunming mouse	oral, 20 mg/kg	AUC(0-t)	14.7 ng·h/mL
COc1cc2c(NC3CCN(CCCC(=O)NCCCCCCCCCCCC(=O)N[C@H](C(=O)N4C[C@H](O)C[C@H]4C(=O)NCc4ccc(-c5scnc5C)cc4)C(C)(C)C)CC3)nc(N3CCC(F)(F)CC3)nc2cc1OCCCN1CCCC1	male C57BL/6 mouse	intraperitoneal, 50 mg/kg, single dose	AUC(0-t)	61 µM·h
CN1CCN(C(=O)[C@H](CCCN[C@@H]2C[C@H]2c2ccc(F)cc2)NC(=O)c2ccc(-n3ccnn3)cc2)CC1	CD-1 mouse	intravenous, 3 mg/kg	AUC(0-t)	2.52 µM·h
C=CS(=O)(=O)c1ccc(Nc2nc(OCC3CCCCC3)c3nc[nH]c3n2)cc1	male BALB/c mouse	intravenous, 20 mg/kg, single dose	AUC(0-t)	124 ng·h/mL
Nc1ncn([C@H]2C[C@H](O)[C@@H](CO)O2)c(=O)n1	female C57BL/6 mouse	oral, 0.4 mg/kg	AUC(0-inf)	71 ng·h/mL
CN(C(=O)c1ccn2ncc(-c3ccc(C(N)=O)cc3)c2c1)c1ccc(C#N)cn1	female C57BL/6 mouse	intravenous, 1 mg/kg	AUC	2.68 µM·h
Cc1cc2sc(N)nc2c2cccnc12	female BALB/c mouse	intraperitoneal, 30 mg/kg, single dose	AUC(0-inf)	45600 ng·h/mL
CCOC(=O)CN(C(=O)c1ccn2ncc(-c3ccc(C(=O)NC)cc3)c2c1)c1ccc(Cl)cc1	female C57BL/6 mouse	oral, 10 mg/kg	AUC	1.18 µM·h
CCN1CCN(Cc2ccc(NC(=O)c3ccc(C)c(NC(=O)c4cncc(-c5cccs5)c4)c3)cc2C(F)(F)F)CC1	mouse	intraperitoneal, 20 mg/kg, single dose	AUC(0-t)	1990 ng·h/mL
